Screening results: PubChem, several laboratories
This is a sample that favours compounds with a hit; in the whole collection about 3% have one here.
UBC13 inh: UBC13 polyubiquitin chain formation inhibitors, primary screen, biochemical, TR-FRET, uHTS; Ubiquitin-conjugating enzyme E2 N (Homo sapiens), P61088; inhibition, % at 20 µM; 0.47% of 330,000 active; AID 485273, 2010; in the data active means inhibition above about 45%, passing the limit was not always enough
MEKK2wt PB1 HTS: modulators of MEK5 binding to wildtype MEKK2, primary screen, biochemical, multiplex bead flow cytometry, Alexa488-MEK5; Alexa488-MEK5 binding to MEKK2 WT; actives lie on both sides; binding response (% of control), % at 10 µM; 1.1% of 290,000 active; in the data active means binding response below about 67% or above about 130%
UCH37 DUB inh: inhibitors of human UCH37 deubiquitinase, primary screen, biochemical, Ub-AMC cleavage, fluorescence. Ubiquitin carboxyl-terminal hydrolase isozyme L5 (Homo sapiens), Q9Y5K5. purified proteasome/UCH37. inhibition, % (test concentration not listed). 0.33% of 330,000 active;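 active means mean inhibition over replicate wells above about 20%, limit read from the data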
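Test system – human UCH37 enzyme supplied as purified proteasome complex · Incubation – 30 min preincubation with enzyme, 25 min cleavage at room temperature · Detection – AMC fluorescence from Ub-AMC cleavage, excitation 355 nm, emission 460 nm · Benchmarks – no-proteasome wells (full inhibition) and compound-free wells (no inhibition)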
MEKK3 PB1 HTS: modulators of MEKK3-MEK5 PB1 binding, primary screen, biochemical, wildtype MEKK3, multiplex bead flow cytometry, Alexa488-MEK5; binding response (% of control), % at 10 µM; Mitogen-activated protein kinase kinase kinase 3 (Homo sapiens), Q99759; 1.4% of 290,000 active; bead-based flow cytometry, Alexa488-MEK5 binding to MEKK3; actives lie on both sides; 0 = blocked by unlabeled MEK5, 100 = vehicle;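 active means binding response more than 3 SD above or below the average of its plate-row segment, actives on both sides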;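 further: Alexa488 bead fluorescence after subtracting the streptavidin-only scavenger bead signal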
MEKK2 mut-MEK5: MEK5 binding signal on mutant MEKK2 PB1, primary screen, biochemical, multiplex bead flow cytometry, Alexa488-MEK5; Alexa488-MEK5 binding to MEKK2 mutant; percent response, % at 10 µM; 0.35% of 290,000 active; AID 1530, 2009; in the data active means percent response above about 24%, passing the limit was not always enough
Apaf-1 inh: inhibitors of human Apaf-1 apoptosome, primary screen, biochemical, DEVD-Rh110 fluorescence, uHTS; reconstituted apoptosome caspase-3 activity; inhibition, % at 20 µM; 0.71% of 330,000 active; active means inhibition of at least 40% at 20 µM
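Material: reconstituted apoptosome with Apaf-1, cytochrome c, caspase-9, procaspase-3, dATP. Technique: Rh110 fluorescence intensity. Buffer or medium: pH 7.5 Hepes buffer with CHAPS, BSA, DTT. Times: 30 min plus 50 min, RT.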
MEKK2wt confirm: modulators of MEK5 binding to wildtype MEKK2, confirmation, biochemical, single concentration, multiplex bead flow cytometry; shares compounds with MEKK3 PB1 HTS; Alexa488-MEK5 binding to MEKK2 WT; actives lie on both sides; binding response (% of control), % at 10 µM; 2.4% of 5,900 active; AID 1892, 2009; in the data active means binding response below about 16% or above about 210%; inactive means in between
MEKK2mut confirm: mutant MEKK2 PB1-MEK5 binding signal retest – biochemical, single concentration, multiplex bead flow cytometry, confirmation. AID 1893, 2009. 2% of 5,900 active. shares compounds with MEKK3 PB1 HTS. Alexa488-MEK5 binding to MEKK2 mutant. percent response, % at 10 µM; in the data active means percent response mostly above about 71%, no sharp cut-off; inactive means mostly below about 38%;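 further: higher means compound restores mutant binding toward wildtype level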
MEKK3 confirm: MEKK3 wild-type PB1 binding to MEK5, inhibitors, confirmation, biochemical, bead multiplex flow cytometry, single concentration, wildtype; shares compounds with MEKK3 PB1 HTS; Alexa488-MEK5 binding to MEKK3; hits give low values; binding response (% of control), % at 10 µM; 1.8% of 5,900 active; AID 1894, 2009;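 active means binding response below 72% of control, or above a set upper limit, though filed actives all read lower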
A number is an active result; . = inactive; / = no result shown; [ ] = another dose, or the depositor's remark.

SMILES | UBC13 inh | MEKK2wt PB1 HTS | UCH37 DUB inh | MEKK3 PB1 HTS | MEKK2 mut-MEK5 | Apaf-1 inh | MEKK2wt confirm | MEKK2mut confirm | MEKK3 confirm
N/C(=N\N=C/c1ccc(Br)cc1)N/N=C\c1ccc(Br)cc1 | . | 215 | / | . | 102 | . | . | . | .
CCOc1ccc2nc(NC(=O)COC)sc2c1 | . | . | . | . | . | . | / | / | /
COc1cc(C(=O)OCC2CC(c3ccccc3)=NO2)cc(OC)c1OC (centres undefined) | . | . | . | . | 280.0 | . | . | . | .
CCN1CCN(CCCNC(=O)c2cc3c(=O)[nH]c4ccccc4c3s2)CC1 | . | . | . | . | . | . | / | / | /
CC(C)(C)OC(=O)C[C@@H]1C/C=C\C[C@@H](CC(=O)N[C@@H](CO)Cc2ccccc2)C(=O)NCCOC1=O | . | / | . | / | / | . | / | / | /
Cc1cc(=O)c2c(C)ccc(C)c2[nH]1 | . | . | / | 74[inhibitor] | . | . | . | . | .
COc1cc2c(cc1NC(=O)Nc1ccc(C)cc1)oc1ccccc12 | . | 141 | . | . | 24 | . | . | . | .
COc1ccccc1NS(=O)(=O)c1ccc(C)c(C(N)=O)c1 | . | . | . | . | . | . | / | / | /
CC1=CC(C)(C)N(C(=O)Nc2ccccc2)c2ccccc21 | . | . | . | 43[inhibitor] | . | . | . | . | .
O=C(CN1CCN(c2ccccc2)CC1)Nc1ccc(Oc2ccccc2)cc1 | . | 1.0[inhibitor] | . | 2.0[inhibitor] | . | . | . | . | .
CCCCNC(=O)CNC(=S)N(Cc1ccccc1F)C1CCCCC1 | . | . | . | 131 | . | . | . | . | .
Cc1c(Br)ccc(NC(=O)CCN2C(=O)C3C4CCC(C4)C3C2=O)c1C (centres undefined) | . | . | . | . | . | . | / | / | /
COc1cc(OC)cc(-c2nc(-c3cc4cc(C)ccc4nc3OC)no2)c1 | / | . | . | . | . | / | / | / | /
O=C(CCNC(=O)OCc1ccccc1)NC1CCCCC1 | . | . | . | 135 | . | . | . | . | .
COc1ccc2nc(NC(=O)CN(C)S(=O)(=O)c3cccs3)sc2c1 | . | -7.0[inhibitor] | . | 1.0[inhibitor] | . | . | . | . | .
C=CCn1c(N)c(C(=O)OC(C)CC)c2nc3ccccc3nc21 (centres undefined) | / | . | . | . | . | / | / | / | /
COc1cc(NC(=S)N2CCC(C(N)=O)CC2)cc(OC)c1 | . | . | . | . | . | . | / | / | /
COc1ccc(/C=C2\N=C(C)N(c3ccc4ccccc4c3)C2=O)cc1OC | . | . | . | 208 | . | . | . | . | .
CC(=O)Nc1cc[n+](C(C)C(=O)c2ccc(Cl)cc2)cc1 (centres undefined) | . | . | . | 41[inhibitor] | . | . | . | . | .
